Laboratory results reported in ChEMBL document CHEMBL4261646, “Bisphosphonate Inhibitors of Mammalian Glycolytic Aldolase” (J Med Chem, 2018).
One block for each molecule: values may come before it. Active and inactive are the calls of the source. The rule behind the calls is not given here.

Columns and labels:
[1] = Competitive-inhibition of fructose-bisphosphate aldolase (unknown origin) using FBP as substrate and […] in presence of constant enzyme concentration by UV-Vis spectrophotometry dependent TIM/GDH coupled assay based double-reciprocal plot analysis; parameters: species or system Homo sapiens
How it was run: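 Recombinant rabbit muscle aldolase at 0.01 μg/mL in TIM/GDH-coupled assay (NADH oxidation at 340 nm, 25 °C, Tris-acetate pH 7.5, 0.3 mM NADH).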

HeLa [2] = assay: Growth inhibition of human HeLa cells at 1 to 50 uM after 24 to 72 hrs by trypan blue exclusion assay; format: functional, cell-based
How it was run: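 HeLa cells were seeded at 3 x 10^5 cells/plate and grown in DMEM at 37 °C/5% CO2 with filter-sterilized inhibitor for 24, 48 or 72 h. Cells were trypsinized (0.25%), pelleted and resuspended. Total cells were counted by Trypan blue exclusion on a hemocytometer. At least three independent experiments; Student's two-tailed t-test.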

[3] = Inhibition of fructose-bisphosphate aldolase (unknown origin); parameters: species or system Homo sapiens
[4] = Inhibition of rabbit muscle fructose-bisphosphate aldolase using FBP as substrate and NADH by spectrophotometry based coupled enzyme assay; parameters: species or system Oryctolagus cuniculus
How it was run: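 Recombinant rabbit muscle aldolase was expressed in E. coli. FBP cleavage was coupled to triose-phosphate isomerase/glycerol-3-phosphate dehydrogenase, and NADH oxidation was read at 340 nm at 25 °C. Buffer was 50 mM Tris-acetate pH 7.5 with 1 mM EDTA and 0.3 mM NADH. Reactions were started by adding enzyme. At least three independent assays.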

[5] = (§1) Dual competitive-inhibition of fructose-bisphosphate aldolase (unknown origin) using FBP as substrate and […] in presence of constant enzyme concentration by UV-Vis spectrophotometry dependent TIM/GDH coupled assay based double-reciprocal plot analysis; parameters: species or system Homo sapiens
How it was run: (§2)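 Recombinant rabbit muscle aldolase was expressed in E. coli BL21-SI. Cleavage of FBP was coupled to TIM/GDH, and NADH oxidation was followed at 340 nm at 25 °C. Buffer was 50 mM Tris-acetate pH 7.5 with 1 mM EDTA and 0.3 mM NADH. Initial rates were fitted to a two-site reversible linear competitive model. At least three independent assays.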

[6] = as §1, with “origin) assessed as inhibition constant for two competitive binding sites in enzyme active site” for “origin)”; parameters: species or system Homo sapiens; how it was run: as §2
[7] = Inhibition of fructose-bisphosphate aldolase (unknown origin) using FBP as substrate and NADH preincubated for 0 mins followed by substrate addition by UV-Vis spectrophotometry based TIM/GDH coupled assay; parameters: species or system Homo sapiens
How it was run: (§3)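 Recombinant rabbit muscle aldolase was pre-incubated for the listed time with inhibitor at 0.01–20 μM, then assayed with 10 μM FBP. Cleavage was read by TIM/GDH coupling as NADH oxidation at 340 nm, 25 °C, in 50 mM Tris-acetate pH 7.5, 1 mM EDTA, 0.3 mM NADH. IC50 was taken from a 4-parameter fit; at least three independent assays.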

[8] = Inhibition of fructose-bisphosphate aldolase (unknown origin) using FBP as substrate and NADH preincubated for 10 mins followed by substrate addition by UV-Vis spectrophotometry based TIM/GDH coupled assay; parameters: species or system Homo sapiens; how it was run: as §3
[9] = Inhibition of fructose-bisphosphate aldolase (unknown origin) using FBP as substrate and NADH preincubated for 30 mins followed by substrate addition by UV-Vis spectrophotometry based TIM/GDH coupled assay; parameters: species or system Homo sapiens; how it was run: as §3
[10] = Inhibition of fructose-bisphosphate aldolase (unknown origin) using FBP as substrate and NADH preincubated for 90 mins followed by substrate addition by UV-Vis spectrophotometry based TIM/GDH coupled assay; parameters: species or system Homo sapiens; how it was run: as §3
[11] = Inhibition of fructose-bisphosphate aldolase (unknown origin) using FBP as substrate and NADH preincubated for 180 mins followed by substrate addition by UV-Vis spectrophotometry based TIM/GDH coupled assay; parameters: species or system Homo sapiens; how it was run: as §3
[12] = Slow binding inhibition of fructose-bisphosphate aldolase (unknown origin) assessed as dissociation constant using FBP as substrate and NADH by UV-Vis spectrophotometry dependent TIM/GDH coupled assay based Dixon plot analysis; parameters: species or system Homo sapiens
How it was run: (§4)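 Recombinant rabbit muscle aldolase, TIM/GDH-coupled NADH oxidation at 340 nm, 25 °C, in Tris-acetate pH 7.5 buffer with 1 mM EDTA and 0.3 mM NADH. Progress curves were recorded with 20–200 μM FBP and 0.5–75 μM inhibitor. Slow-binding constants came from non-linear regression under the Morrison–Walsh model; at least three independent assays.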

[13] = Slow binding inhibition of fructose-bisphosphate aldolase (unknown origin) assessed as overall inhibition constant using FBP as substrate and NADH by UV-Vis spectrophotometry dependent TIM/GDH coupled assay based Dixon plot analysis; parameters: species or system Homo sapiens; how it was run: as §4
HeLa [14] = assay: Growth inhibition of human HeLa cells at 50 uM after 72 hrs by trypan blue exclusion assay relative to control; format: functional; details: read-out: GI
How it was run: (§5)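 Cells seeded in DMEM (HeLa 3 x 10^5, HEK293 2 x 10^5 per plate) were kept at 37 °C, 5% CO2 with filter-sterilized compound for 24, 48 or 72 h. Cells were trypsinized and total counts made by Trypan blue exclusion on a hemocytometer. Student's two-tailed t-test; at least three independent experiments.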

HeLa [15] = assay: Growth inhibition of human HeLa cells at 10 uM after 72 hrs by trypan blue exclusion assay relative to control; format: functional; details: read-out: GI; how it was run: as §5
HEK293 = assay: Growth inhibition of HEK293 cells at 1 to 50 uM after 24 to 72 hrs by trypan blue exclusion assay; format: cell-based; details: human, hek293, 50 µM; how it was run: as §5
[16] = Slow binding inhibition of fructose-bisphosphate aldolase (unknown origin) assessed as dibasic species population adjusted dissociation constant using FBP as substrate and NADH by UV-Vis spectrophotometry dependent TIM/GDH coupled assay based Dixon plot analysis; parameters: species or system Homo sapiens; details: read-out: Ki(app)
[17] = Slow binding inhibition of fructose-bisphosphate aldolase (unknown origin) assessed as dibasic species population adjusted overall inhibition constant using FBP as substrate and NADH by UV-Vis spectrophotometry dependent TIM/GDH coupled assay based Dixon plot analysis; parameters: species or system Homo sapiens; details: read-out: Ki(app)
HeLa [18] = assay: Growth inhibition of human HeLa cells after 72 hrs by trypan blue exclusion assay relative to control; format: functional, cell-based; how it was run: as §5
HeLa [19] = assay: Growth inhibition of human HeLa cells assessed as transport efficiency corrected EC50 for after 72 hrs by trypan blue exclusion assay relative to control; format: functional, cell-based

Compound: O=P(O)(O)Oc1ccc2cc(OP(=O)(O)O)ccc2c1
Ki [1]: 280 nM
Ki [3]: 280 nM

Compound: O=P([O-])([O-])Oc1ccc2cc(C(P(=O)([O-])[O-])P(=O)([O-])[O-])ccc2c1.[Li+].[Li+].[Li+].[Li+].[Li+].[Li+]
IC50 [7]: 670 nM
IC50 [8]: 170 nM
IC50 [9]: 130 nM
IC50 [10]: 60 nM
IC50 [11]: 68 nM
Ki [12]: 280 nM
Ki [13]: 38 nM
inhibition of growth at 50 µM (HeLa [14]): 50%
inhibition of growth at 10 µM (HeLa [15]): 30%
growth inhibition (GI) (HEK293): Non-Toxic
Ki [16]: 56 nM
Ki [17]: 7.6 nM
EC50 (HeLa [18]): 50000 nM
EC50 (HeLa [19]): 75 nM

Further lines, with some results ahead:

Ki [1]: 42000 nM
Compound: O=P(O)(O)Oc1ccc(C(P(=O)(O)O)P(=O)(O)O)cc1
growth inhibition (GI) (HeLa [2]): inactive

Ki [4]: 120000 nM
Compound: O=C(COP(=O)(O)O)[C@@H](O)[C@@H](O)[C@H](O)COP(=O)(O)O

Ki [5]: 13000 nM
Ki [6]: 9000 nM
Compound: O=P(O)(O)C(c1ccc2cc(O)ccc2c1)P(=O)(O)O
